Tests used:
[1] = tested on: RAS-GTP levels in HeLa cells; assay: RAS-GTP levels in HeLa cells; assay type: cell-based; settings: 10 min treatment; for change in RAS-GTP levels: up to 30 μM
Method in brief: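 HeLa (WT KRAS) cells exposed to test compound for 10 min at concentrations up to 30 μM. RAS-GTP levels were measured together with the accompanying pERK1/2 T202/Y204 levels. EGF (50 ng/mL, 5 min) served as the positive control for pathway stimulation. Data are representative of two independent experiments.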

[2] = biological target: SOS1-mediated nucleotide exchange on RAS (Homo sapiens, UniProt Q07889); assay: SOS1-mediated nucleotide exchange assay; assay type: biochemical
Sequence of SOS1-mediated nucleotide exchange on RAS (Q07889 564-1049 limits assumed): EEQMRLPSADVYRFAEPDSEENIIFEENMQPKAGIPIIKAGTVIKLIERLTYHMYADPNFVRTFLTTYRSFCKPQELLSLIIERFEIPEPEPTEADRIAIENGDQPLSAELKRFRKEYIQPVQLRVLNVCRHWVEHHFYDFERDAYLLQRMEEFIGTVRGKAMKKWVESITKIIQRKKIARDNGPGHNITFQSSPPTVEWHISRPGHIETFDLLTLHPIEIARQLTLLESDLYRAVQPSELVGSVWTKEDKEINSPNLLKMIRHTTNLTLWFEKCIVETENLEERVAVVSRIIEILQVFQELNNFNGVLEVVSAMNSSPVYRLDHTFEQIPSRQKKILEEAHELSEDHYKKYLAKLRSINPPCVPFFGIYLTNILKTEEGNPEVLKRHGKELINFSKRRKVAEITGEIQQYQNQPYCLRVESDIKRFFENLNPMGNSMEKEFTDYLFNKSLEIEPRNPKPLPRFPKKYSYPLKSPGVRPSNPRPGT
Sequence of SOS1-mediated nucleotide exchange on RAS (P01112 1-166 partner limits assumed): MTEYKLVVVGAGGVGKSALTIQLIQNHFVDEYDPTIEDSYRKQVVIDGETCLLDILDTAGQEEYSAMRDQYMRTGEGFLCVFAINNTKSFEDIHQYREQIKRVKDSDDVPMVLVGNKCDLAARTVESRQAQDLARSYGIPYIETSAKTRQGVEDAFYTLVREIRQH

| Compound | change in RAS-GTP levels [1] | other results |
| --- | --- | --- |
| Cc1cc(Cn2c(N3CCNCC3)nc3c(N4CCN(C)CC4)cc(Cl)cc32)cc(C)c1F [Compound 42, 6-Chloro-1-(4-fluoro-3,5-dimethylbenzyl)-4-(4-methylpiperazin-1-yl)-2-(piperazin-1-yl)-1H-benzo[d]imidazole] | substantial increases in RAS-GTP levels at 10–30 μM | lowest concentration inducing small increases in RAS-GTP [1]: 0.3 µM |
| Cc1cc(Cn2c(N3CCNCC3)nc3ccc(Cl)cc32)cc(C)c1F [Compound 29, 6-Chloro-1-(4-fluoro-3,5-dimethylbenzyl)-2-(piperazin-1-yl)-1H-benzo[d]imidazole] |  | EC50 [2]: < 1 µM |
| Cc1cc(Cn2c(N3CC4(CNC4)C3)nc3c(-c4cncnc4C)cc(Cl)cc32)cc(C)c1F [Compound 60, 6-Chloro-1-(4-fluoro-3,5-dimethylbenzyl)-4-(4-methylpyrimidin-5-yl)-2-(2,6-diazaspiro[3.3]heptan-2-yl)-1H-benzo[d]imidazole] | only modest increases in RAS-GTP levels |  |
| Cc1cc(Cn2c(N3CC4(CNC4)C3)nc3c(N4CCN(C)CC4)cc(Cl)cc32)cc(C)c1F [Compound 64, 6-Chloro-1-(4-fluoro-3,5-dimethylbenzyl)-4-(4-methylpiperazin-1-yl)-2-(2,6-diazaspiro[3.3]heptan-2-yl)-1H-benzo[d]imidazole] | substantial increases in RAS-GTP levels at 10–30 μM | lowest concentration inducing small increases in RAS-GTP [1]: 0.3 µM |
| Cc1ncncc1-c1cc(Cl)cc2c1nc(N1CC3(CNC3)C1)n2Cc1ccc(F)cc1 [Compound 61, 6-Chloro-1-(4-fluorobenzyl)-4-(4-methylpyrimidin-5-yl)-2-(2,6-diazaspiro[3.3]heptan-2-yl)-1H-benzo[d]imidazole] | only modest increases in RAS-GTP levels |  |
| Cc1cc(Cn2c(N3CCNCC3)nc3c(-c4cncnc4C)cc(Cl)cc32)cc(C)c1F [Compound 55, 6-Chloro-1-(4-fluoro-3,5-dimethylbenzyl)-4-(4-methylpyrimidin-5-yl)-2-(piperazin-1-yl)-1H-benzo[d]imidazole] | only modest increases in RAS-GTP levels |  |
| Cc1cc2ncn(Cc3ccc(F)c(Cl)c3)c2cc1C [Compound 4, 1-(3-Chloro-4-fluorobenzyl)-5,6-dimethyl-1H-benzo[d]imidazole] |  | nucleotide exchange activation ([2]; in words): negligible nucleotide exchange activation |

Source: paper PMC8314423 (Journal of medicinal chemistry, 2018)
